The source of these data is paper PMC4486249 (Journal of medicinal chemistry, 2010).

Entries after “also recorded” stand apart in the source; their conditions may differ. Where a SMILES comes first, the peptide text is derived from it. Bounds are passed on as bounds.

Data set [1] deals with HIV-1HXB2 in MT-4 Luc cells. The data set is described as follows: MT-4 Luc assay, protection from HIV-1-induced cell death. The format is cell-based. The following applies: for IC50 of inhibition of HIV-1 replication in cells: MT-4 Luc cell system, in words; for inhibitory effect against HIV-1 replication: MT-4 Luc cells infected with HIV-1, luciferase signal, various concentrations (Figure 4).

Data set [2] relates to X4-tropic HIV-1HXB2 on MT-4 cells. Put plainly: HIV-1 replication kinetics in MT-4 cells. The data set is classed as cell-based. The following applies: 0.5 μM peptide, replication kinetics (Figure 5B). In outline:
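MT-4 cells (1×10^5) were exposed to HIV-1HXB2-containing culture supernatant (ca. 0.2-50 ng p24) for 30 min at room temperature, then washed and cultured with or without 0.5 μM test peptide. Supernatants were collected at several time points, with cells passaged if necessary. Replication was read out as p24 antigen levels measured by ELISA.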

Data set [3] deals with RT-associated RNase H (Human immunodeficiency virus type 1 group M subtype B, UniProt P04585). The data set is described as follows: RT-associated RNase H activity assay. The data set is classed as biochemical, HIV-1.
The subject of data set [4] is MT-4 Luc cells. To be noted: MT-4 Luc system (Figure 4).

As to `CC(=O)N[C@@H](CC(C)C)C(=O)N[C@@H](CCC(N)=O)C(=O)N[C@@H](CCC(N)=O)C(=O)N[C@@H](CC(C)C)C(=O)N[C@@H](CC(C)C)C(=O)N[C@@H](Cc1ccccc1)C(=O)N[C@@H](CCCNC(=N)N)C(=O)N[C@@H](CCCNC(=N)N)C(=O)N[C@@H](CCCNC(=N)N)C(=O)N[C@@H](CCCNC(=N)N)C(=O)N[C@@H](CCCNC(=N)N)C(=O)N[C@@H](CCCNC(=N)N)C(=O)N[C@@H](CCCNC(=N)N)C(=O)N[C@@H](CCCNC(=N)N)C(N)=O` [Vpr-1 R8] (Ac-LQQLLFRRRRRRRR-NH2), in data set [1] (MT-4 Luc cells, at a concentration of 20 μM), the antiviral effect result was “weak antiviral effect”.
In the case of `CC[C@H](C)[C@H](NC(C)=O)C(=O)N[C@@H](Cc1c[nH]cn1)C(=O)N[C@@H](Cc1ccccc1)C(=O)N[C@@H](CCCNC(=N)N)C(=O)N[C@H](C(=O)NCC(=O)N[C@@H](CCCNC(=N)N)C(=O)N[C@@H](CCCNC(=N)N)C(=O)N[C@@H](CCCNC(=N)N)C(=O)N[C@@H](CCCNC(=N)N)C(=O)N[C@@H](CCCNC(=N)N)C(=O)N[C@@H](CCCNC(=N)N)C(=O)N[C@@H](CCCNC(=N)N)C(=O)N[C@@H](CCCNC(=N)N)C(N)=O)[C@@H](C)CC` [Vpr-2 R8] (Ac-IHFRIGRRRRRRRR-NH2), the anti-HIV-1 activity result in data set [1] (MT-4 Luc cells, below concentrations of 20 μM) is “no significant anti-HIV-1 activity”.
For the molecule `CC[C@H](C)[C@H](NC(=O)[C@H](CCCNC(=N)N)NC(=O)[C@H](Cc1ccccc1)NC(=O)[C@H](Cc1cnc[nH]1)NC(=O)[C@@H](NC(=O)[C@H](Cc1ccccc1)NC(=O)[C@H](CC(C)C)NC(=O)[C@H](CC(C)C)NC(=O)[C@H](CCC(N)=O)NC(=O)[C@H](CCC(N)=O)NC(=O)[C@H](CC(C)C)NC(C)=O)[C@@H](C)CC)C(=O)NCC(=O)N[C@@H](CCCNC(=N)N)C(=O)N[C@@H](CCCNC(=N)N)C(=O)N[C@@H](CCCNC(=N)N)C(=O)N[C@@H](CCCNC(=N)N)C(=O)N[C@@H](CCCNC(=N)N)C(=O)N[C@@H](CCCNC(=N)N)C(=O)N[C@@H](CCCNC(=N)N)C(=O)N[C@@H](CCCNC(=N)N)C(N)=O` [Vpr-3 R8], the “replication of HIV-1HXB2” value in data set [2] is listed as “quite low; also recorded: extensively suppressed”. In data set [3], this molecule gave an IC50 of over 500 nM. The “cytotoxicity, comparison” value in data set [4] was “less cytotoxic than Vpr-4 R8”. Further, in data set [1], the “IC50 of inhibition of HIV-1 replication in cells” value is recorded as “submicromolar” and the “inhibitory effect against HIV-1 replication” value is given as “significant inhibitory effects”.
In data set [3], `CC[C@H](C)[C@H](NC(=O)[C@H](C)NC(=O)[C@H](CCC(=O)O)NC(C)=O)C(=O)N[C@H](C(=O)N[C@@H](CCCNC(=N)N)C(=O)N[C@H](C(=O)N[C@@H](CC(C)C)C(=O)N[C@@H](CCC(N)=O)C(=O)N[C@@H](CCC(N)=O)C(=O)N[C@@H](CC(C)C)C(=O)N[C@@H](CC(C)C)C(=O)N[C@@H](Cc1ccccc1)C(=O)N[C@H](C(=O)N[C@@H](Cc1c[nH]cn1)C(=O)N[C@@H](Cc1ccccc1)C(=O)N[C@@H](CCCNC(=N)N)C(=O)N[C@H](C(=O)NCC(=O)N[C@@H](CCCNC(=N)N)C(=O)N[C@@H](CCCNC(=N)N)C(=O)N[C@@H](CCCNC(=N)N)C(=O)N[C@@H](CCCNC(=N)N)C(=O)N[C@@H](CCCNC(=N)N)C(=O)N[C@@H](CCCNC(=N)N)C(=O)N[C@@H](CCCNC(=N)N)C(=O)N[C@@H](CCCNC(=N)N)C(N)=O)[C@@H](C)CC)[C@@H](C)CC)[C@@H](C)CC)[C@@H](C)CC` [Vpr-4 R8] displayed an IC50 of over 500 nM. For the same molecule, in data set [1], the “IC50 of inhibition of HIV-1 replication in cells” value is “submicromolar” and the “inhibitory effect against HIV-1 replication” value was “significant inhibitory effects”.

A word on the IC50: it is the concentration that gives 50% inhibition. A low value points to greater potency.
